Results: ChEMBL document CHEMBL4354837 (J Med Chem, 2020)
Calls of active or inactive are those of the source. No cut-off for these calls is given here. Square brackets hold non-standard residues; d marks the D form. Peptide text beside a SMILES is read from it. Dap = NC[C@H](N)C(=O)O

Key:
Melanocortin receptor 4 [1] = target: T1, Melanocortin receptor 4 (Homo sapiens, UniProt P32245); assay: Inverse agonist activity at human melanocortin receptor 4 expressed in HEK293 cells assessed as inhibition of basal cAMP accumulation incubated for 2 hrs by cAMP Alpha-screen assay; type: functional, cell-based
Outline: (§1)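 AlphaScreen cAMP assay in stably transfected HEK293 cells, with 10,000 cells/well in IBMX-containing HBSS/HEPES buffer pH 7.4. Peptide alone, up to 100 μM, 2 h at room temperature in the dark, then 2 h lysis/detection. Inverse agonism taken as percent decrease of cAMP from basal, relative to maximal NDP-MSH signal, at 100 μM. Duplicates, three independent experiments.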

[2] = target: Melanocyte-stimulating hormone receptor (Mus musculus) (UniProt Q01727); assay: Agonist activity at mouse melanocortin receptor 1 expressed in HEK293 cells assessed as stimulation of cAMP accumulation at 100 uM incubated for 2 hrs by cAMP Alpha-screen assay relative to control; type: functional, cell-based
Melanocortin receptor 3 [3] = target: T2, Melanocortin receptor 3 (Mus musculus, UniProt P33033); assay: Agonist activity at mouse melanocortin receptor 3 expressed in HEK293 cells assessed as stimulation of cAMP accumulation incubated for 2 hrs by cAMP Alpha-screen assay; type: functional, cell-based
Melanocortin receptor 4 [4] = target: Melanocortin receptor 4 (Mus musculus, UniProt P56450); assay: Agonist activity at mouse melanocortin receptor 4 expressed in HEK293 cells assessed as stimulation of cAMP accumulation incubated for 2 hrs by cAMP Alpha-screen assay; type: functional, cell-based
Melanocortin receptor 5 [5] = target: T3, Melanocortin receptor 5 (Mus musculus, UniProt P41149); assay: Agonist activity at mouse melanocortin receptor 5 expressed in HEK293 cells assessed as stimulation of cAMP accumulation incubated for 2 hrs by cAMP Alpha-screen assay; type: functional, cell-based
[6] = target: Melanocyte-stimulating hormone receptor (Mus musculus) (UniProt Q01727); assay: Ratio of IC50 for MDE6-82-1c to IC50 for test compound for displacement of [125I]-NDP-MSH from mouse melanocortin receptor 1 […] incubated for 1 hr by automatic gamma counting method
[7] = target: Melanocortin receptor 3 (Mus musculus) (UniProt P33033); assay: Ratio of IC50 for MDE6-82-1c to IC50 for test compound for displacement of [125I]-NDP-MSH from mouse melanocortin receptor 3 expressed in HEK293 cell mebranes incubated for 1 hr by automatic gamma counting method
Outline: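 Whole stably transfected HEK293 cells (>90% confluent) incubated 1 h at 37°C, 5% CO2, in DMEM with 0.1% BSA. […] Cells washed, lysed with NaOH/Triton X-100, and counted by gamma counter. Specific binding normalized to nonradioactive NDP-MSH. IC50 from duplicates in two experiments (mean ± SD). Fold difference taken against the Dap-containing parent control.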

[8] = target: Melanocortin receptor 4 (Mus musculus) (UniProt P56450); assay: Ratio of IC50 for MDE6-82-1c to IC50 for test compound for displacement of [125I]-NDP-MSH from mouse melanocortin receptor 4 […] incubated for 1 hr by automatic gamma counting method
[9] = target: Melanocortin receptor 5 (Mus musculus) (UniProt P41149); assay: Ratio of IC50 for MDE6-82-1c to IC50 for test compound for displacement of [125I]-NDP-MSH from mouse melanocortin receptor 5 […] incubated for 1 hr by automatic gamma counting method
Melanocortin receptor 4 [10] = target: T1, Melanocortin receptor 4; assay: Ratio of IC50 for MDE6-82-1c to IC50 for test compound for displacement of [125I]-NDP-MSH from human melanocortin receptor 4 […] incubated for 1 hr by automatic gamma counting method; type: cell membranes
[11] = target: Melanocortin receptor 5 (Mus musculus) (UniProt P41149); assay: Inverse agonist activity at mouse melanocortin receptor 5 expressed in HEK293 cells assessed as inhibition of basal cAMP accumulation incubated for 2 hrs by cAMP Alpha-screen assay relative to control; type: functional, cell-based; settings: concentration not given here; outline: as §1
Melanocortin receptor 3 [12] = target: T2, Melanocortin receptor 3; assay: Antagonist activity at mouse melanocortin receptor 3 expressed in HEK293 cells assessed as inhibition of NDP-MSH-induced cAMP accumulation incubated for 2 hrs by cAMP Alpha-screen assay based Schild analysis; type: functional, cell-based; settings: read-out: pA2 (converted)
Outline: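 NDP-MSH (10−6 to 10−12) plus antagonist at 10,000, 5,000, 1,000 and 500 nM, 2 h dark at room temperature. AlphaScreen cAMP read after lysis/bead step 2 h. Schild pA2; duplicates, at least three independent experiments.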

[13] = target: Melanocortin receptor 5 (Mus musculus) (UniProt P41149); assay: Inverse agonist activity at mouse melanocortin receptor 5 expressed in HEK293 cells assessed as inhibition of basal cAMP accumulation at 100 uM incubated for 2 hrs by cAMP Alpha-screen assay relative to control; type: functional, cell-based; outline: as §1
Melanocortin receptor 5 [14] = target: T3, Melanocortin receptor 5; assay: Antagonist activity at mouse melanocortin receptor 5 expressed in HEK293 cells assessed as inhibition of NDP-MSH-induced cAMP accumulation incubated for 2 hrs by cAMP Alpha-screen assay based Schild analysis; type: functional, cell-based; settings: read-out: pA2 (converted)
[15] = target: Melanocyte-stimulating hormone receptor (Mus musculus) (UniProt Q01727); assay: Ratio of IC50 for MDE6-82-3c to IC50 for test compound for displacement of [125I]-NDP-MSH from mouse melanocortin receptor 1 expressed in HEK293 cell mebranes incubated for 1 hr by automatic gamma counting method
Outline: (§2)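 Cells washed, lysed 10 min with 0.1 M NaOH/1% Triton X-100, then gamma-counted. Specific binding defined with unlabelled NDP-MSH and normalized to it. Duplicate wells, two experiments. IC50 by non-linear fit. Fold difference taken relative to the Asn-parent macrocycle control.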

Melanocortin receptor 3 [16] = target: T2, Melanocortin receptor 3; assay: Displacement of [125I]-NDP-MSH from mouse melanocortin receptor 3 expressed in HEK293 cell mebranes incubated for 1 hr by automatic gamma counting method; type: cell-based
[17] = target: Melanocortin receptor 4 (Mus musculus) (UniProt P56450); assay: Ratio of IC50 for MDE6-82-3c to IC50 for test compound for displacement of [125I]-NDP-MSH from mouse melanocortin receptor 4 expressed in HEK293 cell mebranes incubated for 1 hr by automatic gamma counting method; outline: as §2
Melanocortin receptor 5 [18] = target: T3, Melanocortin receptor 5; assay: Displacement of [125I]-NDP-MSH from mouse melanocortin receptor 5 expressed in HEK293 cell mebranes incubated for 1 hr by automatic gamma counting method; type: cell-based
Melanocortin receptor 4 [19] = target: T1, Melanocortin receptor 4; assay: Ratio of IC50 for MDE6-82-3c to IC50 for test compound for displacement of [125I]-NDP-MSH from human melanocortin receptor 4 expressed in HEK293 cell membranes incubated for 1 hr by automatic gamma counting method; outline: as §2
[20] = target: Melanocortin receptor 4 (Mus musculus) (UniProt P56450); assay: Agonist activity at mouse melanocortin receptor 4 expressed in HEK293 cells assessed as stimulation of cAMP accumulation at 100 uM incubated for 2 hrs by cAMP Alpha-screen assay relative to control; type: functional, cell-based
[21] = target: Melanocortin receptor 3 (Mus musculus) (UniProt P33033); assay: Ratio of IC50 for MDE6-82-3c to IC50 for test compound for displacement of [125I]-NDP-MSH from mouse melanocortin receptor 3 expressed in HEK293 cell mebranes incubated for 1 hr by automatic gamma counting method; outline: as §2
[22] = target: Melanocortin receptor 5 (Mus musculus) (UniProt P41149); assay: Ratio of IC50 for MDE6-82-3c to IC50 for test compound for displacement of [125I]-NDP-MSH from mouse melanocortin receptor 5 expressed in HEK293 cell mebranes incubated for 1 hr by automatic gamma counting method; outline: as §2
[23] = target: T4, Melanocyte-stimulating hormone receptor (Mus musculus, UniProt Q01727); assay: Agonist activity at mouse melanocortin receptor 1 expressed in HEK293 cells assessed as stimulation of cAMP accumulation incubated for 2 hrs by cAMP Alpha-screen assay; type: functional, cell-based
[24] = target: T4, Melanocyte-stimulating hormone receptor; assay: Displacement of [125I]-NDP-MSH from mouse melanocortin receptor 1 expressed in HEK293 cell mebranes incubated for 1 hr by automatic gamma counting method; type: cell-based; outline: as §2

T2 sequence (P33033 whole entry): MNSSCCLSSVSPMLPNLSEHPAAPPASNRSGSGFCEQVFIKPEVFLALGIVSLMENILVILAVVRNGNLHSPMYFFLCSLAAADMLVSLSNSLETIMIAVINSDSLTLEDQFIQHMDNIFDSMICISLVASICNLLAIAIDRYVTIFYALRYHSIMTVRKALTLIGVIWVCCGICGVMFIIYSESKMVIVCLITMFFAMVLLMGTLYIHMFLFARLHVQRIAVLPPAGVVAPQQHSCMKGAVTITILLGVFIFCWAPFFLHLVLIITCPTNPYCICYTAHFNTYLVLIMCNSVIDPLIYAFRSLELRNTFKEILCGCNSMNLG
Chain of Melanocortin receptor 5 (Mus musculus) (P41149 whole entry): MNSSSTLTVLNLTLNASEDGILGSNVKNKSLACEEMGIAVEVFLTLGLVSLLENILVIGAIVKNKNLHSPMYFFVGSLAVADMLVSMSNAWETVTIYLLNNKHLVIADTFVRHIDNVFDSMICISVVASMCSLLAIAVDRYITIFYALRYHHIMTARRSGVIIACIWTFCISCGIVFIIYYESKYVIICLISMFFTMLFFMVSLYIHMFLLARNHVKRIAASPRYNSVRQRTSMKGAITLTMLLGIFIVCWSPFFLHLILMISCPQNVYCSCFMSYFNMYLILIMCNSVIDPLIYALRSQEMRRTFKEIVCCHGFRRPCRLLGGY
T3 sequence (P41149 whole entry): as above
Chain of Melanocortin receptor 4 (Mus musculus) (P56450 whole entry): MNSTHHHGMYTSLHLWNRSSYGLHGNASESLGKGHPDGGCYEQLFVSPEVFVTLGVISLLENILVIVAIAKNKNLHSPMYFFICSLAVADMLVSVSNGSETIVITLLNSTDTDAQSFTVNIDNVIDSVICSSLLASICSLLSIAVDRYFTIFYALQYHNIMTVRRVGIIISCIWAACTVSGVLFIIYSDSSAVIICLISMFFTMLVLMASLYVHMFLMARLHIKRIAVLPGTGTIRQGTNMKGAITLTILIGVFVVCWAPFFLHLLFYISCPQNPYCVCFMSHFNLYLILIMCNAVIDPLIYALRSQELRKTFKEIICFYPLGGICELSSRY
Chain of Melanocortin receptor 4 (Mus musculus, UniProt P56450) (P56450 whole entry): as above
T1 sequence (P32245 whole entry): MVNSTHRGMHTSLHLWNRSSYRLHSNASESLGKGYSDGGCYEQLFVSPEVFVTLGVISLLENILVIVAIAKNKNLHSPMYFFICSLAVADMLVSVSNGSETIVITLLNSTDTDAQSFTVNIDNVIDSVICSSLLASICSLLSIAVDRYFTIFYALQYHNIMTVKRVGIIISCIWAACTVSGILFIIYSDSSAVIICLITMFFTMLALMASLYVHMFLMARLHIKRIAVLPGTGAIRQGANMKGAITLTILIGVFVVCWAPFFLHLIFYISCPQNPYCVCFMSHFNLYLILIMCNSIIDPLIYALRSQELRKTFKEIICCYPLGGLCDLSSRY
Chain of Melanocyte-stimulating hormone receptor (Mus musculus) (Q01727 whole entry, looked up): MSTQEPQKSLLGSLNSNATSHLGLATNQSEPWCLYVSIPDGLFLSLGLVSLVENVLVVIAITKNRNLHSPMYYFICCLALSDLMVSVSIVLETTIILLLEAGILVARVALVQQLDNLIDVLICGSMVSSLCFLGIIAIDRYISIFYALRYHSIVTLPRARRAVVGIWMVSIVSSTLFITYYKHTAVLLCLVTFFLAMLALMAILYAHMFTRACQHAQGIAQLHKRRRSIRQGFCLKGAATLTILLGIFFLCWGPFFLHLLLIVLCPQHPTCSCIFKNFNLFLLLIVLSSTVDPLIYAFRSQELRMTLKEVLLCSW
Chain of Melanocortin receptor 3 (Mus musculus) (P33033 whole entry): as the sequence (P33033 whole entry) above
T4 sequence (Q01727 whole entry): as the sequence (Q01727 whole entry, looked up) above

Row | Activity (Melanocortin receptor 4 [1]) | Activity [2] [%] | EC50 (Melanocortin receptor 3 [3]) [µM] | EC50 (Melanocortin receptor 4 [4]) [µM] | EC50 (Melanocortin receptor 5 [5]) [µM] | Ratio IC50 [17] | Ratio IC50 (Melanocortin receptor 4 [19]) | Compound | inhibition [13] [%] | Ratio IC50 [15] | IC50 (Melanocortin receptor 3 [16]) [µM] | IC50 (Melanocortin receptor 5 [18]) [µM] | further results
1 | inactive | 56 | > 100 | > 100 | > 100 | – | – | C[C@@H]1NC(=O)[C@H](CN)NC(=O)[C@H](Cc2ccccc2)NC(=O)[C@H](Cc2ccccc2)NC(=O)[C@H](Cc2c[nH]cn2)NC(=O)[C@@H]2CCCN2C(=O)[C@H]2CCCN2C(=O)[C@H](Cc2ccccc2)NC1=O (cyclo(PHFF[Dap]AF[dP])) | – | – | – | – | Ratio IC50 [6]: 5; Ratio IC50 [7]: 5; Ratio IC50 [8]: 500; Ratio IC50 [9]: 7; Ratio IC50 (Melanocortin receptor 4 [10]): 400
2 | – | – | – | – | – | – | – | C[C@@H]1NC(=O)[C@H](CC(N)=O)NC(=O)[C@H](Cc2ccccc2)NC(=O)[C@H](Cc2ccccc2)NC(=O)[C@H](CCCNC(=N)N)NC(=O)[C@@H]2CCCN2C(=O)[C@H]2CCCN2C(=O)[C@H](Cc2ccccc2)NC1=O | – | – | – | – | inhibition [11]: 10%
3 | Active | 23 | > 100 | – | > 100 | 2 | 3 | CC(C)[C@@H]1NC(=O)[C@H](CC(N)=O)NC(=O)[C@H](Cc2ccccc2)NC(=O)[C@H](Cc2ccccc2)NC(=O)[C@H](CCCNC(=N)N)NC(=O)[C@@H]2CCCN2C(=O)[C@H]2CCCN2C(=O)[C@H](Cc2ccccc2)NC1=O (cyclo(PRFFNVF[dP])) | – | 2 | – | – | Activity [20]: 16%; Ratio IC50 [21]: 3; Ratio IC50 [22]: 2
4 | Active | – | > 100 | > 100 | – | 100 | 2000 | C[C@@H]1NC(=O)[C@H](CC(N)=O)NC(=O)[C@H](Cc2ccccc2)NC(=O)[C@H](Cc2ccc(O)cc2)NC(=O)[C@H](CCCNC(=N)N)NC(=O)[C@@H]2CCCN2C(=O)[C@H]2CCCN2C(=O)[C@H](Cc2ccccc2)NC1=O (cyclo(PRYFNAF[dP])) | 35 | – | > 100 | > 100 | EC50 [23]: > 100 µM; IC50 [24]: > 100 µM

Row | Compound | Activity (Melanocortin receptor 4 [1]) | Activity [2] [%] | EC50 (Melanocortin receptor 3 [3]) [µM] | EC50 (Melanocortin receptor 4 [4]) [µM] | EC50 (Melanocortin receptor 5 [5]) [µM] | Ratio IC50 [17] | Ratio IC50 (Melanocortin receptor 4 [19]) | inhibition [13] [%] | Ratio IC50 [15] | IC50 (Melanocortin receptor 3 [16]) [µM] | IC50 (Melanocortin receptor 5 [18]) [µM] | further results
5 | C[C@@H]1NC(=O)[C@H](CC(N)=O)NC(=O)[C@H](Cc2ccccc2)NC(=O)[C@H](Cc2ccccc2)NC(=O)[C@H](CS)NC(=O)[C@@H]2CCCN2C(=O)[C@H]2CCCN2C(=O)[C@H](Cc2ccccc2)NC1=O (cyclo(PCFFNAF[dP])) | inactive | 46 | > 100 | > 100 | – | 90 | 300 | 32 | 3 | > 100 | > 100 | Kb (Melanocortin receptor 3 [12]): > 10 µM; Kb (Melanocortin receptor 5 [14]): > 10 µM
